Test results published in ChEMBL document CHEMBL4118234, “Synthesis and biological evaluation of irreversible EGFR tyrosine kinase inhibitors containing pyrido[3,4-d]pyrimidine scaffold” (Bioorg Med Chem, 2018).

Experiments:
[1] = test system: HCC827; experiment: Antiproliferative activity against human HCC827 cells harboring EGFR E746 to A750 deletion mutant after 72 hrs by MTT assay; assay type: functional, cell-based; settings: HCC827, 72 h
Summary of the method: (§1)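 Cells were kept in RPMI-1640 with 10% heat-inactivated FBS, plus 1% of 100 mM sodium pyruvate for HCC827, at 37 °C and 5% CO2. They were seeded at 3000-5000 per well and pre-incubated 24 h. Final compound concentrations were 0.33, 1, 33, 100, 333, 1000, 3333, 10000 nM for 72 h. MTT was added for 4 h, formazan dissolved in DMSO, and OD read at 490 nm. Inhibition ratios were taken against control culture, and IC50 calculated from them. At least three experiments were run in triplicate.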

[2] = Solubility of the compound; assay type: physicochemical
[3] = test system: NCI-H1975; experiment: Antiproliferative activity against human NCI-H1975 cells harboring EGFR L858R/T790M double mutant at 10 uM after 72 hrs by MTT assay relative to control; assay type: functional; summary of the method: as §1
[4] = test system: NCI-H1975; experiment: Antiproliferative activity against human NCI-H1975 cells harboring EGFR L858R/T790M double mutant after 72 hrs by MTT assay; assay type: functional, cell-based; settings: NCI-H1975, 72 h; summary of the method: as §1
[5] = test system: HCC827; experiment: Antiproliferative activity against human HCC827 cells harboring EGFR E746 to A750 deletion mutant at 10 uM after 72 hrs by MTT assay relative to control; assay type: functional; summary of the method: as §1
[6] = target: Epidermal growth factor receptor (Homo sapiens, UniProt P00533, C797S/L858R/T790M); experiment: Inhibition of EGFR L858R/T790M/C797S triple mutant (unknown origin) using Poly(Glu,Tyr) as substrate after 40 mins by Kinase-Glo luminescence assay
[7] = target: Epidermal growth factor receptor (Homo sapiens, UniProt P00533); experiment: Inhibition of wild type EGFR (unknown origin) using Poly(Glu,Tyr) as substrate after 40 mins by Kinase-Glo luminescence assay
Sequence of Epidermal growth factor receptor (Homo sapiens, UniProt P00533) (P00533 whole entry): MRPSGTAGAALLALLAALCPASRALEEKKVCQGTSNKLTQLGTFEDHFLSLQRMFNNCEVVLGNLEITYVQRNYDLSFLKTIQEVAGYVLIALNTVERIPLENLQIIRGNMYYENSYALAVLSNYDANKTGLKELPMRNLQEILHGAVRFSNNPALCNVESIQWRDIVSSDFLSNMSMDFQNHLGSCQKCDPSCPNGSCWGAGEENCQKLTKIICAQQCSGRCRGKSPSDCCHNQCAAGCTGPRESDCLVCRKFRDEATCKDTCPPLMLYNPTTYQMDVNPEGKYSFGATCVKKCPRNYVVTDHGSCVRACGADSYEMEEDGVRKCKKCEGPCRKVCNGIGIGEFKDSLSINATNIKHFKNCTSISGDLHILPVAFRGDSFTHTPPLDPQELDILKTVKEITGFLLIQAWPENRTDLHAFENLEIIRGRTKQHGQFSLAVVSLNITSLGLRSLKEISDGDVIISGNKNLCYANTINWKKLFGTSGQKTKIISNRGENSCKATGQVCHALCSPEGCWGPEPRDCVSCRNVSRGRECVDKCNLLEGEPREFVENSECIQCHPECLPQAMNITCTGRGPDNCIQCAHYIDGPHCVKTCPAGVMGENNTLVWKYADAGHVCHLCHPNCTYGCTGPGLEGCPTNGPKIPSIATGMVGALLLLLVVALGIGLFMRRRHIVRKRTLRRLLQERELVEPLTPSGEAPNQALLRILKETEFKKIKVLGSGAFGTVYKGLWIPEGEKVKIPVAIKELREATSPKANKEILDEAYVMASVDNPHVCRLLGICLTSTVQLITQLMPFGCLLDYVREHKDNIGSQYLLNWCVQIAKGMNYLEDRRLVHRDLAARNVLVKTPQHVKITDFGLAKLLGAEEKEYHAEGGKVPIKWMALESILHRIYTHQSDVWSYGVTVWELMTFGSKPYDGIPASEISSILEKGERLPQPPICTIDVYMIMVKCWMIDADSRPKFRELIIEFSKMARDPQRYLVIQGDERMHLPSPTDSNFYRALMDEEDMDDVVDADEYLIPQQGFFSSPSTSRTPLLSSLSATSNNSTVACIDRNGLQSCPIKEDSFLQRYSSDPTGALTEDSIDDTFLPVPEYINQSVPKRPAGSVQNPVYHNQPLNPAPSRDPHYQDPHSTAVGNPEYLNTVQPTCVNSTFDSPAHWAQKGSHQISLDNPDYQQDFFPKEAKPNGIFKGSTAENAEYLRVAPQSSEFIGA

[8] = target: Epidermal growth factor receptor (Homo sapiens, UniProt P00533, L858R); experiment: Inhibition of EGFR L858R mutant (unknown origin) using Poly(Glu,Tyr) as substrate after 40 mins by Kinase-Glo luminescence assay
Sequence of Epidermal growth factor receptor (Homo sapiens, UniProt P00533, L858R) (P00533 25-1210 L858R limits assumed): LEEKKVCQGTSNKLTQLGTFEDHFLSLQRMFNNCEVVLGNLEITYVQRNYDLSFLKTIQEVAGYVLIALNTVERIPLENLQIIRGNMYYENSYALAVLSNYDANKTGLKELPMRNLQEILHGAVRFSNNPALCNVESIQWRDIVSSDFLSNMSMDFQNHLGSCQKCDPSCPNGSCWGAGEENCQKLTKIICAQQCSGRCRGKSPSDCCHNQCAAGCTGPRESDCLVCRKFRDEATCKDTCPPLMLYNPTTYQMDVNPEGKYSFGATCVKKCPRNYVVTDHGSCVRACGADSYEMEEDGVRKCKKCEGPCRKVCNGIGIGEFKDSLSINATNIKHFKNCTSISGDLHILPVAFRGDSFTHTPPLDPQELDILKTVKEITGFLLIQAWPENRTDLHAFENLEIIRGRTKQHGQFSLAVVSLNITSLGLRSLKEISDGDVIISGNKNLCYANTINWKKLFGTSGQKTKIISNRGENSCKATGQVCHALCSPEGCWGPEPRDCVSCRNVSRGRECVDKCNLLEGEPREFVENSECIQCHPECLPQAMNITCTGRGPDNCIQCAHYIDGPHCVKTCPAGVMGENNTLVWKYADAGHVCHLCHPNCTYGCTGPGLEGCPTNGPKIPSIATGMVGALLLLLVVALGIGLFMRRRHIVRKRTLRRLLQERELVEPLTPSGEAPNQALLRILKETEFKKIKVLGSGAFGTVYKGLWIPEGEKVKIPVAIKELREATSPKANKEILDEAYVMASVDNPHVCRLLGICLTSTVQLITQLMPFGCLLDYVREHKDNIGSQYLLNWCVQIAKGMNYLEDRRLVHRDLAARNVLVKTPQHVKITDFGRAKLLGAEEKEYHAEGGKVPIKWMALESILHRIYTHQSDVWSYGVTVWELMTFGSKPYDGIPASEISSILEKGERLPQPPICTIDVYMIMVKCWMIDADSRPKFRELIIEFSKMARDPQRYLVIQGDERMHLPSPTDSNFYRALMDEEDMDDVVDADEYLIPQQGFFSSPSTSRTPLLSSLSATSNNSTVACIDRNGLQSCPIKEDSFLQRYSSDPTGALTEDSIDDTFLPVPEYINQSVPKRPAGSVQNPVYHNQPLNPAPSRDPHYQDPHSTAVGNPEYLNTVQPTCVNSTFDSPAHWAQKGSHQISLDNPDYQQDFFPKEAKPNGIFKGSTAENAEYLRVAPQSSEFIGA

[9] = target: Epidermal growth factor receptor (Homo sapiens, UniProt P00533, L858R/T790M); experiment: Inhibition of EGFR L858R/T790M double mutant (unknown origin) using Poly(Glu,Tyr) as substrate after 40 mins by Kinase-Glo luminescence assay
Sequence of Epidermal growth factor receptor (Homo sapiens, UniProt P00533, L858R/T790M) (P00533 25-1210 T790M/L858R limits assumed): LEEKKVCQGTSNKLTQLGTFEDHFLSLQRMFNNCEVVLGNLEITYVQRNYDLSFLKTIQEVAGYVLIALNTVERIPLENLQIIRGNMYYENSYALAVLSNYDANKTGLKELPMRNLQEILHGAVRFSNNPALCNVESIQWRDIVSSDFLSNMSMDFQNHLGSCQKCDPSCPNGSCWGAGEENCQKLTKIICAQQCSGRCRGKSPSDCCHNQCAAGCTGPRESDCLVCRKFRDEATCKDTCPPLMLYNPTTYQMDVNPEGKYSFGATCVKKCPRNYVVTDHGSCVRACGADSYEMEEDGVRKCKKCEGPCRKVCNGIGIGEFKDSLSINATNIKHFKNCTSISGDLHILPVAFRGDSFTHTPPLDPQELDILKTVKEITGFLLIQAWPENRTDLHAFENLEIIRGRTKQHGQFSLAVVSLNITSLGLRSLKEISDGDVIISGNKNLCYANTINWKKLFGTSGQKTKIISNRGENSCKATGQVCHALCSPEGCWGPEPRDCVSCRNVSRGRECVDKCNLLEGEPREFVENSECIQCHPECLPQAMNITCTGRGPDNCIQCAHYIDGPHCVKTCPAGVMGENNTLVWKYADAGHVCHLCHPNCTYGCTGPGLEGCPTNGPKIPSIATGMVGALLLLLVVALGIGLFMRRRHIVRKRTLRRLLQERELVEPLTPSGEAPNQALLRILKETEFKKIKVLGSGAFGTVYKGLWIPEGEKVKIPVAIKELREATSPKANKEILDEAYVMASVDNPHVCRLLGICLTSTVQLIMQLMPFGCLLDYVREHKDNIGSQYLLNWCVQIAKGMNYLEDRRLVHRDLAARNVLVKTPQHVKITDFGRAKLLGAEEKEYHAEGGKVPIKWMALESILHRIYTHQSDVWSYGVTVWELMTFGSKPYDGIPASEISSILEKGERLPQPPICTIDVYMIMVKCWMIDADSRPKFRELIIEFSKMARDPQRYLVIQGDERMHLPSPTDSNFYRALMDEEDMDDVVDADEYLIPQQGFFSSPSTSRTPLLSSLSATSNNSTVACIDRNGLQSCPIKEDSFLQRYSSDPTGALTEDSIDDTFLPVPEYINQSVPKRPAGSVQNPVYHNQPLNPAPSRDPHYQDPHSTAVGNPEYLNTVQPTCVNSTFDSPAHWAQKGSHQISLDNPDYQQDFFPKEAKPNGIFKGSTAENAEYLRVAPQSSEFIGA

[10] = test system: Epidermal growth factor receptor (Homo sapiens), P00533 [L858R,T790M,C797S]; experiment: Inhibition of EGFR L858R/T790M/C797S triple mutant (unknown origin) at 500 nM using Poly(Glu,Tyr) as substrate after 40 mins by Kinase-Glo luminescence assay relative to control
Sequence of Epidermal growth factor receptor (Homo sapiens), P00533 [L858R,T790M,C797S] (P00533 whole entry T790M/C797S/L858R): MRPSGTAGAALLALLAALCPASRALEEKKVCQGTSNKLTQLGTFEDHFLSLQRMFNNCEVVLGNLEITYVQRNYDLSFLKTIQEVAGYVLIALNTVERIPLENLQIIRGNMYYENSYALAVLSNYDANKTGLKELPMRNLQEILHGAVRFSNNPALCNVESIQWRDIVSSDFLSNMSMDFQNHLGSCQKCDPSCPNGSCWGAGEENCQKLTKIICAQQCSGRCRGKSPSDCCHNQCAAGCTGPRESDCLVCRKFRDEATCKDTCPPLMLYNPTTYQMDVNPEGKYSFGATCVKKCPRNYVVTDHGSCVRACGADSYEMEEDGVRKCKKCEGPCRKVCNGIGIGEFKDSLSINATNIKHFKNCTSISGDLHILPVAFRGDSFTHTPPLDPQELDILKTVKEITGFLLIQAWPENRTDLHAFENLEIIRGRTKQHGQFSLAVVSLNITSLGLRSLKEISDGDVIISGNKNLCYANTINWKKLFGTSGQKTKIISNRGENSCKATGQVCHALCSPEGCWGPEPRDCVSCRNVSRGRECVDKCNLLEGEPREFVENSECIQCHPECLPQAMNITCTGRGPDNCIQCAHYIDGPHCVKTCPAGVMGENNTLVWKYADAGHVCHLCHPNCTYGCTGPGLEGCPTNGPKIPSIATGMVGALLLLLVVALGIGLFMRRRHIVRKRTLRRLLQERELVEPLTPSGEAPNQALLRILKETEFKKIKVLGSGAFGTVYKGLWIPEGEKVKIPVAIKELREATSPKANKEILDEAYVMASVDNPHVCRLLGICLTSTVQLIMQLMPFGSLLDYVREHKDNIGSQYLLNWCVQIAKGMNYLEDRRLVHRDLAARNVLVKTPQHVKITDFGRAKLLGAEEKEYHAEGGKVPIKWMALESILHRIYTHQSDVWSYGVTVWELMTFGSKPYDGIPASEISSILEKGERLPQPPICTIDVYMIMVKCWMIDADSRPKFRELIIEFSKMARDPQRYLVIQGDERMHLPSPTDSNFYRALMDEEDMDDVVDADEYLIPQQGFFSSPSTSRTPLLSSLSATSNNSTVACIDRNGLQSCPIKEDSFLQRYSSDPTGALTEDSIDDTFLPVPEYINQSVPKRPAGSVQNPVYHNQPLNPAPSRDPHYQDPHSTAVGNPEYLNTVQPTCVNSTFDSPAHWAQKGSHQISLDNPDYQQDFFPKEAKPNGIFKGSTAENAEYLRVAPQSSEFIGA
Summary of the method: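 The reaction ran 40 min at 30 °C in 40 mM Tris pH 7.4, 10 mM MgCl2, 0.1 mg/mL BSA, 1 mM DTT, 10 µM ATP, 25 ng kinase, and 0.2 mg/mL poly(Glu,Tyr); final DMSO was 1%. Remaining ATP was read by Kinase-Glo Plus luminescence. Inhibition was scored relative to no-compound and no-enzyme signals. At least two experiments were run.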

[11] = test system: A549; experiment: Cytotoxicity against human A549 cells harboring wild type EGFR assessed as reduction in cell viability after 72 hrs by MTT assay; assay type: cell-based; settings: A549, 72 h; summary of the method: as §1
[12] = test system: HCC827; experiment: Induction of apoptosis in human HCC827 cells harboring EGFR E746 to A750 deletion mutant assessed as early apoptotic cells at 3 uM after 24 hrs by Annexin V-FITC/propidium iodide staining based flow cytometry (reference value: 1.34 to 1.67%); assay type: functional
[13] = test system: HCC827; experiment: Induction of apoptosis in human HCC827 cells harboring EGFR E746 to A750 deletion mutant assessed as late apoptotic cells at 3 uM after 24 hrs by Annexin V-FITC/propidium iodide staining based flow cytometry (reference value: 23.66 to 27.14%); assay type: functional

Structure (SMILES)	IC50 [1]	solubility [2]	IC50 [4]	IC50 [7]	IC50 [8]	IC50 [9]	IC50 [11]	also measured
C=CC(=O)N[C@@H]1CCN(c2ncnc3cnc(Nc4ccc(N5CCN(C)CC5)cn4)cc23)C1	3520 nM		> 10000 nM					Activity [3]: <50%
C=CC(=O)Nc1cccc(Nc2cc3c(N4CCCC4)nc(OC4CCOCC4)nc3cn2)n1	2740 nM	Insoluble						
C=CC(=O)Nc1cccc(Nc2cc3c(N4CCCC4)nc(Nc4cccc(F)c4)nc3cn2)n1	> 10000 nM	Insoluble						Activity [5]: <50%
C=CC(=O)N1CC[C@@H](Nc2nc(Nc3ccccc3)nc3cnc(Nc4ccc(N5CCN(C)CC5)cn4)cc23)C1	170 nM	Soluble	440 nM	3.3 nM	4.6 nM	106 nM	650 nM	IC50 [6]: > 500 nM; inhibition [10]: < 50%
C=CC(=O)N1CC[C@H](Nc2nc(Nc3ccccc3)nc3cnc(Nc4ccc(N5CCN(C)CC5)cn4)cc23)C1	270 nM	Soluble	860 nM	9.9 nM	10.8 nM	238 nM	1670 nM	IC50 [6]: > 500 nM; inhibition [10]: < 50%
C=CC(=O)N[C@@H]1CCN(c2nc(Nc3ccccc3)nc3cnc(Nc4ccc(N5CCN(C)CC5)cn4)cc23)C1	20 nM	Soluble	1440 nM	2.7 nM	4.7 nM	36.6 nM	1190 nM	
C=CC(=O)Nc1cc(Nc2nccc(-c3cn(C)c4ccccc34)n2)c(OC)cc1N(C)CCN(C)C [OSIMERTINIB]	27 nM		[…]				530 nM	Activity [12]: 8.28%; Activity [13]: 68.1%
C=CC(=O)N[C@@H]1CCN(c2ncnc3cnc(Nc4ccc(OCCOC)cc4OC)cc23)C1	> 10000 nM							Activity [5]: <50%
C=CC(=O)Nc1cccc(Nc2cc3c(N4CCCC4)nc(OCc4ccccc4)nc3cn2)n1	> 10000 nM	Insoluble						
C=CC(=O)N[C@H]1CCN(c2nc(Nc3ccccc3)nc3cnc(Nc4ccc(N5CCN(C)CC5)cn4)cc23)C1	69 nM	Soluble	850 nM	1.5 nM	3.2 nM	26.5 nM	640 nM	IC50 [6]: 285 nM
C=CC(=O)Nc1cccc(Nc2cc3c(N4CCCC4)nc(OCc4ccc(F)cc4)nc3cn2)n1	> 10000 nM	Insoluble						
C=CC(=O)Nc1cccc(Nc2cc3c(N4CCCC4)nc(Nc4ccccc4)nc3cn2)n1	> 10000 nM	Insoluble						Activity [5]: <50%

The next lines start with results.

IC50 [1]	solubility [2]	IC50 [4]	IC50 [7]	IC50 [8]	IC50 [9]	Structure (SMILES)	IC50 [11]	also measured
8700 nM	Insoluble					C=CC(=O)Nc1cccc(Nc2cc3c(N4CCCC4)nc(OCC4CCOCC4)nc3cn2)n1		
> 10000 nM						C=CC(=O)N[C@@H]1CCN(c2ncnc3cnc(Nc4ccc(OCCN(C)C)cc4OC)cc23)C1		Activity [5]: <50%
54 nM	Soluble	1750 nM	5.4 nM	6.5 nM	164 nM	C=CC(=O)N[C@@H]1CCCN(c2nc(Nc3ccccc3)nc3cnc(Nc4ccc(N5CCN(C)CC5)cn4)cc23)C1	810 nM	IC50 [6]: > 500 nM; inhibition [10]: < 50%
73 nM	Soluble	1400 nM	12 nM	14.2 nM	361 nM	C=CC(=O)N[C@H]1CCCN(c2nc(Nc3ccccc3)nc3cnc(Nc4ccc(N5CCN(C)CC5)cn4)cc23)C1	810 nM	IC50 [6]: > 500 nM; inhibition [10]: < 50%
> 10000 nM						C=CC(=O)N[C@@H]1CCN(c2ncnc3cnc(Nc4ccc(N5CCN(C)CC5)cc4OC)cc23)C1		Activity [5]: <50%
> 10000 nM	Insoluble					C=CC(=O)Nc1cccc(Nc2cc3c(N4CCCC4)nc(OCC4CCCCC4)nc3cn2)n1		
